Compound activity from PubChem BioAssay.
The list is not random: actives were taken first. Their share in the collection is about 2.3%.
PAX8 reporter = inhibitors of PAX8 transcriptional activity in RMG-I cells; RMG-I TPO-luciferase reporter, SteadyGlo, 24 h; inhibition, % at 12.6 µM; hit rate 1.2% among 360,000; AID 652154;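 active = mean replicate inhibition at least 60% with every replicate also reaching 60%; inconclusive = only one of the two criteria is met; inactive = mean below 60% and not all replicates reaching 60%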;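 note: luciferase light reporting Pax8 driven TPO promoter activity; plate controls were median of neutral control wells for no effect and mitoxantrone controls for full effect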
PGC1a acetyl inh = PGC1a acetylation modulation, inhibitor mode; U2OS PGC1a acetylation, AlphaScreen anti-acetyl-lysine; with virally co-expressed GCN5 acetyltransferase; inhibition, % at 15.6 µM; hit rate 0.17% among 350,000;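 active = every replicate shows inhibition of at least 40%; inconclusive = mean inhibition at least 40% but some replicate below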;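 note: 0% = neutral control wells and 100% = positive control wells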
F508del corr = correctors of CFTR F508del function in bronchial epithelial cells; hit rate 0.36% among 350,000; activity (quench increase), % at 7.58 µM; CFBE cells, YFP halide quenching; stimulated with forskolin plus potentiator P3; % fluorescence drop versus neutral controls;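 active = mean added fluorescence quench of at least 8% versus neutral control, with both replicates also reaching 8%; inconclusive = only one of the mean or replicate conditions met; inactive = mean below 8% and not both replicates reaching 8%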;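 note: cells transiently co-express mutant CFTR-F508del with the halide-sensitive YFP; corrector assay measuring rescue of mutant channel to the surface after 24 h compound exposure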
EWS-Fli block = blocks EWS/Fli oncoprotein-driven transcription | hit rate 0.67% among 350,000 | A673 NR0B1-luciferase reporter, viability-normalised | AID 651661 | inhibition, % at 12.6 µM;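 active = mean inhibition of at least 50% after viability correction, with every replicate also passing that limit; inconclusive = mean reaches 50% but only one of two replicates passes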;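 note: firefly luciferase signal divided by Alamar Blue viability fluorescence both relative to DMSO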
FN deposition inh = fibronectin deposition inhibition. AH1F fibroblasts, Alexa488-fibronectin deposition fluorescence, overnight. inhibition, % at 12.6 µM. hit rate 0.086% among 350,000. AID 743247;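 active = mean inhibition across replicates of 30% or more, regardless of how many single replicates reach that level; inconclusive = mean under 30% yet at least half of replicates reach 30%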;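 note: positive control wells lacked labelled fibronectin entirely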
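Measured by – fluorescence 485/525 nm · System – AH1F fibroblast monolayer, labelled fibronectin deposition · Amount – 10000 cells per well · Buffer or medium – serum-reduced DMEM (2% serum) · Doses – single dose, pinned · Also added – fluorescent fibronectin at 24 nM final · Schedule – 1 h cell attachment, overnight exposure to compound and label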
Env fusion inh = HIV envelope-mediated fusion inhibition; HeLa-JRFL Env/CEM21 cell fusion, luciferase; inhibition, % at 12.3 µM; hit rate 1.1% among 360,000; AID 651610;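 active = mean replicate inhibition score of at least 50 and every replicate individually at or above 50; inconclusive = only one of the two criteria met; inactive = mean below 50 and not all replicates reaching 50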;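 note: 0% = plate neutral controls and 100% = maraviroc near 300 nM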
Starred values were filed as active, the others as inactive; ? = inconclusive; · = no result given; ! = not active in a repeat; [ ] = another dose, or the depositor's remark.

SMILES	PAX8 reporter	PGC1a acetyl inh	F508del corr	EWS-Fli block	FN deposition inh	Env fusion inh
C[C@H]1CCCCO[C@H](CN(C)CC2CCCCC2)[C@@H](C)CN([C@@H](C)CO)C(=O)c2cc(NS(=O)(=O)c3cccs3)ccc2O1	0	6	2	10	·	13[16.7 µM]
COc1ccc(NC(=O)N(C)C[C@H]2Oc3c(cccc3N(C)C)C(=O)N([C@H](C)CO)C[C@H]2C)cc1	-21	-7	8.1*	-10	·	-1[16.7 µM]
O=C1/C(=C\c2ccccc2)CCC/C1=C/c1ccccc1	10	·	0	1	0	42
COCC(=O)Nc1ccc2c(c1)OC[C@H](C)N(Cc1ccccc1OC)C[C@H](C)[C@@H](OC)CN(C)C2=O	·	8	2	4	-3	·
O=[N+]([O-])c1ccccc1-c1ccc(/C=N/n2cnnc2)o1	·	-4	·	·	·	·
C[C@@H]1CCCCO[C@H](CN(C)Cc2ccccc2)[C@@H](C)CN([C@@H](C)CO)C(=O)c2cc(NC(=O)Nc3ccc(C(F)(F)F)cc3)ccc2O1	119*	5	1	?	4	88*[16.7 µM]
C[C@H](CO)N1C[C@H](C)[C@H](CN(C)S(=O)(=O)c2cccs2)Oc2ccc(NC(=O)CCN3CCOCC3)cc2CC1=O	-16	-1	-2	1	·	56*[16.7 µM]
COCC(=O)N(C)C[C@H]1Oc2cc(C#CC3CCCC3)ccc2S(=O)(=O)N([C@@H](C)CO)C[C@@H]1C	·	2	1	5	·	7[16.7 µM]
COc1ccc(C(=O)Nc2ccc3ccccc3n2)c(OC)c1OC	12	9	3	55*	7	-85
COc1cccc(-c2ccc(C3[C@H]4CNC[C@@H]3N4Cc3ccc(F)cc3)cc2)c1 (stereo partly specified)	-1	-9	-1	63*!	-12	·
C/C(=N\Nc1ccc2nncn2n1)c1ccccn1	63*	22	?	35	-11	-71
CCN(C[C@H]1N[C@@](CC)(C(=O)OC)[C@H]2C(=O)N(Cc3ccccc3)C(=O)[C@@H]12)C(=O)c1ccc(C(C)(C)C)cc1	82*	·	2	14	6	?
COc1ccc(CNCCNC(=O)c2nonc2N)cc1OC	·	·	·	·	·	-51
COc1ccc(CNC(=O)N(C)C[C@H]2OCc3ccccc3-c3c(n(C)c4ccccc34)C(=O)N([C@@H](C)CO)C[C@@H]2C)cc1	51	3	1	-9	·	58*[16.7 µM]
COc1cccc(S(=O)(=O)N[C@@H]2CC[C@H](CCn3cc(-c4ccccc4OC)nn3)O[C@H]2CO)c1	5	2	-2	1	-1	-3[16.7 µM]
O=C(C1CCCCC1)N1CCCC(c2nc3c(nnn3Cc3ccccc3)c(=O)[nH]2)C1 (stereo unspecified)	·	·	·	·	·	79*
CCOC(=O)/C(=C\c1ccccc1)C(=O)c1cc(C(C)=O)c(Nc2ccccc2)s1	·	9	·	·	·	·
Cc1nc(C)c(C(=O)N/N=C/c2cc(Br)ccc2O)s1	67*	31	-1	21	-3	-20
CN(C)CCNC(=O)c1cccc2nc3c(ccc4ccccc43)nc12	43	6	19*	28	0	-31
C[C@@H]1CN([C@H](C)CO)C(=O)Cc2cc(N(C)C)ccc2O[C@H]1CN(C)Cc1ccc(Cl)c(Cl)c1	32	0	2	-3	0	33[16.7 µM]
C[C@H]1CCCCO[C@H](CN(C)C(=O)Nc2ccc(C(F)(F)F)cc2)[C@@H](C)CN([C@@H](C)CO)C(=O)c2cc(NC(=O)CCC(F)(F)F)ccc2O1	87*	11	1	-3	·	47[16.7 µM]
COc1ccc(CN2C[C@@H](O)COC[C@@H]3O[C@H](CC(=O)NCCN4CCCC4)CC[C@H]32)cc1	2	-7	-1	-5	-9	-7[16.7 µM]
CC1CN(c2ncc(/C=N/NC(=O)c3ccccc3O)s2)CC(C)O1 (stereo unspecified)	-15	21	0	4	5	20
C[C@@H]1CN([C@H](C)CO)C(=O)c2cc(-c3ccc(C(=O)N(C)C)cc3)cnc2O[C@H]1CN(C)C	·	3	1	-7	-6	14[16.7 µM]
COc1ccc(C(O)(CCC(C)C)C(CN2CCOCC2)c2ccc(Cl)cc2)cc1 (stereo unspecified)	23	-18	1	-10	-9	?
